According to ChEMBL document CHEMBL1149289, “Synthesis and antibacterial activity of new poly-S-lysine-porphyrin conjugates” (J Med Chem, 2004):

Tests used:
Staphylococcus aureus [1] = assay: Logarithmic survival of methicillin-resistant Staphylococcus aureus 110 at 1 uM after 10 mins and irradiated with white light at the fluence rate of 50 mW/cm2 for 30 mins relative to control; type: functional; settings: light or radiation study
How it was run: (§1)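 MRSA 110 grown aerobically at 37 °C on BHA. Stationary-phase cells were taken into BHI, washed twice in PBS and diluted to OD650 ~0.7 (10^8 to 10^9 cells/mL). Suspensions were held with photosensitizer for 10 min in the dark at room temperature, then given white light for 30 min. Cells were serially diluted, plated on BHA and counted after 16–20 h at 37 °C. Survival = cfu ÷ cfu of photosensitizer-free controls.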

[2] = Photostability after irradiation with white light at the fluence rate of 50 mW/cm2 for 5 mins; type: ADME; settings: read-out: Stability
Staphylococcus aureus [3] = assay: Antibacterial activity against Staphylococcus aureus ATCC 25923 measured as 4 log decrease in survival; type: functional
How it was run: (§2)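 Strains grown aerobically at 37 °C on brain heart agar; stationary-phase cells washed twice in PBS and adjusted to OD650 ca. 0.7 (10^8 to 10^9 cells/mL). Cells incubated with photosensitizer at various concentrations for 10 min in the dark at room temperature, then irradiated with white light at 50 mW/cm² for 30 min. Survivors counted as cfu on BHA after 16–20 h at 37 °C, expressed relative to no-photosensitizer controls. Dark controls were run without irradiation.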

Staphylococcus aureus [4] = assay: Logarithmic survival of Staphylococcus aureus ATCC 25923 at 1 uM after 10 mins and irradiated with white light at the fluence rate of 50 mW/cm2 for 30 mins relative to control; type: functional; settings: ATCC 25923, light or radiation study; how it was run: as §2
Staphylococcus aureus [5] = assay: Antibacterial activity against methicillin-resistant Staphylococcus aureus 110 measured as 4 log decrease in survival; type: functional; how it was run: as §2
Staphylococcus aureus [6] = assay: Logarithmic survival of Staphylococcus aureus ATCC 25923 at 0.5 uM after 10 mins and irradiated with white light at the fluence rate of 50 mW/cm2 for 30 mins relative to control; type: functional; settings: ATCC 25923, light or radiation study; how it was run: as §2
Staphylococcus aureus [7] = assay: Drug uptake per mg of protein in Staphylococcus aureus ATCC 25923 at 5 uM after 10 mins; type: ADME, organism-based; settings: in vivo
How it was run: (§3)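 Bacterial suspensions (10^8 to 10^9 cells/mL in PBS) were incubated with porphyrin for 10 min in the dark at room temperature, then centrifuged. The pellet was digested in 2% aqueous SDS. Porphyrin was quantified by spectrofluorimetry and cell protein by modified Lowry assay (BSA standard). Uptake is given as nmol per mg cell protein.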

Staphylococcus aureus [8] = assay: Logarithmic survival of methicillin-resistant Staphylococcus aureus 110 at 0.1 uM after 10 mins and irradiated with white light at the fluence rate of 50 mW/cm2 for 1 min relative to control; type: functional; settings: light or radiation study
How it was run: (§4)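 S. aureus ATCC 25923 or MRSA 110 (PBS-washed, 10^8 to 10^9 cells/mL) were incubated with 0.1 μM photosensitizer for 10 min in the dark at room temperature. They were then irradiated with white light at 50 mW/cm² for varying times up to 30 min. Survival was read as cfu on BHA and divided by cfu of controls without photosensitizer.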

Staphylococcus aureus [9] = assay: Logarithmic survival of Staphylococcus aureus ATCC 25923 at 0.1 uM after 10 mins and irradiated with white light at the fluence rate of 50 mW/cm2 for 10 mins relative to control; type: functional; settings: ATCC 25923, light or radiation study; how it was run: as §4
Escherichia coli [10] = assay: Drug uptake per mg of protein in Escherichia coli O4 at 5 uM after 10 mins; type: ADME, organism-based; settings: in vivo; how it was run: as §3
Staphylococcus aureus [11] = assay: Drug uptake per mg of protein in Staphylococcus aureus ATCC 25923 at 0.5 uM after 10 mins; type: ADME, organism-based; settings: in vivo; how it was run: as §3
[12] = Photostability after irradiation with white light at the fluence rate of 50 mW/cm2 for 1 min; type: ADME; settings: read-out: Stability
Escherichia coli [13] = assay: Logarithmic survival of Escherichia coli O4 at 10 uM after 10 mins and irradiated with white light at the fluence rate of 50 mW/cm2 for 30 mins relative to control; type: functional; settings: O4, light or radiation study; how it was run: as §2
Staphylococcus aureus [14] = assay: Logarithmic survival of Staphylococcus aureus ATCC 25923 at 0.1 uM after 10 mins and irradiated with white light at the fluence rate of 50 mW/cm2 for 1 min relative to control; type: functional; settings: ATCC 25923, light or radiation study; how it was run: as §4
[15] = Photostability after irradiation with white light at the fluence rate of 50 mW/cm2 for 10 mins; type: ADME; settings: read-out: Stability
Escherichia coli [16] = assay: Logarithmic survival of Escherichia coli O4 at 0.25 uM after 10 mins and irradiated with white light at the fluence rate of 50 mW/cm2 for 30 mins relative to control; type: functional; settings: O4, light or radiation study; how it was run: as §2
Staphylococcus aureus [17] = assay: Logarithmic survival of Staphylococcus aureus ATCC 25923 at 0.1 uM after 10 mins and irradiated with white light at the fluence rate of 50 mW/cm2 for 30 mins relative to control; type: functional; settings: ATCC 25923, light or radiation study; how it was run: as §4
Staphylococcus aureus [18] = assay: Logarithmic survival of Staphylococcus aureus ATCC 25923 at 5 uM after 10 mins and irradiated with white light at the fluence rate of 50 mW/cm2 for 30 mins relative to control; type: functional; settings: ATCC 25923, light or radiation study; how it was run: as §2
Escherichia coli [19] = assay: Logarithmic survival of Escherichia coli O4 at 0.01 uM after 10 mins and irradiated with white light at the fluence rate of 50 mW/cm2 for 30 mins relative to control; type: functional; settings: O4, light or radiation study; how it was run: as §2
Staphylococcus aureus [20] = assay: Logarithmic survival of methicillin-resistant Staphylococcus aureus 110 at 10 uM after 10 mins and irradiated with white light at the fluence rate of 50 mW/cm2 for 30 mins relative to control; type: functional; settings: light or radiation study; how it was run: as §1
Staphylococcus aureus [21] = assay: Logarithmic survival of methicillin-resistant Staphylococcus aureus 110 at 0.1 uM after 10 mins and irradiated with white light at the fluence rate of 50 mW/cm2 for 2.5 mins relative to control; type: functional; settings: light or radiation study; how it was run: as §4
Escherichia coli [22] = assay: Antibacterial activity against Escherichia coli O4 measured as 4 log decrease in survival; type: functional; how it was run: as §2
Staphylococcus aureus [23] = assay: Logarithmic survival of methicillin-resistant Staphylococcus aureus 110 at 0.1 uM after 10 mins and irradiated with white light at the fluence rate of 50 mW/cm2 for 30 mins relative to control; type: functional; settings: light or radiation study; how it was run: as §4
Staphylococcus aureus [24] = assay: Logarithmic survival of Staphylococcus aureus ATCC 25923 at 10 uM after 10 mins and irradiated with white light at the fluence rate of 50 mW/cm2 for 30 mins relative to control; type: functional; settings: ATCC 25923, light or radiation study; how it was run: as §2
Staphylococcus aureus [25] = assay: Logarithmic survival of methicillin-resistant Staphylococcus aureus 110 at 2.5 uM after 10 mins and irradiated with white light at the fluence rate of 50 mW/cm2 for 30 mins relative to control; type: functional; settings: light or radiation study; how it was run: as §1
Escherichia coli [26] = assay: Logarithmic survival of Escherichia coli O4 at 1 uM after 10 mins and irradiated with white light at the fluence rate of 50 mW/cm2 for 30 mins relative to control; type: functional; settings: O4, light or radiation study; how it was run: as §2
Staphylococcus aureus [27] = assay: Logarithmic survival of Staphylococcus aureus ATCC 25923 at 0.1 uM after 10 mins and irradiated with white light at the fluence rate of 50 mW/cm2 for 2.5 mins relative to control; type: functional; settings: ATCC 25923, light or radiation study; how it was run: as §4
Staphylococcus aureus [28] = assay: Logarithmic survival of methicillin-resistant Staphylococcus aureus 110 at 0.1 uM after 10 mins and irradiated with white light at the fluence rate of 50 mW/cm2 relative to control; type: functional; settings: light or radiation study
Staphylococcus aureus [29] = assay: Logarithmic survival of Staphylococcus aureus ATCC 25923 at 0.25 uM after 10 mins and irradiated with white light at the fluence rate of 50 mW/cm2 for 30 mins relative to control; type: functional; settings: ATCC 25923, light or radiation study; how it was run: as §2
Staphylococcus aureus [30] = assay: Drug uptake per mg of protein in Staphylococcus aureus ATCC 25923 at 2.5 uM after 10 mins; type: ADME, organism-based; settings: in vivo; how it was run: as §3
Escherichia coli [31] = assay: Drug uptake per mg of protein in Escherichia coli O4 at 10 uM after 10 mins; type: ADME, organism-based; settings: in vivo; how it was run: as §3

Structure (SMILES)	survival at 1 µM (Staphylococcus aureus [1])	remaining at 5 min [2] [%]	Activity (Staphylococcus aureus [3]) [µM]	survival at 1 µM (Staphylococcus aureus [4]) [%]	Activity (Staphylococcus aureus [5]) [µM]	survival at 0.5 µM (Staphylococcus aureus [6])	Drug uptake (Staphylococcus aureus [7]) [nmol/mg]	survival at 0.1 µM (Staphylococcus aureus [8])	survival at 0.1 µM (Staphylococcus aureus [9])	Drug uptake (Escherichia coli [10]) [nmol/mg]	Drug uptake (Staphylococcus aureus [11]) [nmol/mg]	remaining at 1 min [12] [%]	survival at 10 µM (Escherichia coli [13])	survival at 0.1 µM (Staphylococcus aureus [14])	remaining at 10 min [15] [%]	survival at 0.25 µM (Escherichia coli [16])	survival at 0.1 µM (Staphylococcus aureus [17])	survival at 5 µM (Staphylococcus aureus [18]) [%]	survival at 0.01 µM (Escherichia coli [19])	survival at 10 µM (Staphylococcus aureus [20])	further results
C[n+]1ccc(-c2c3nc(c(-c4cc[n+](C)cc4)c4ccc([nH]4)c(-c4cc[n+](C)cc4)c4nc(c(-c5ccc(C(=O)O)cc5)c5ccc2[nH]5)C=C4)C=C3)cc1.[I-].[I-].[I-]	-0.43	83	2.5	-1.32	2.5	-0.42	9.97	1.96	-0.42	4.35	1.88	93	-4.36	0.67	77	1.64	1.87	-3.06	2	-2.7	survival at 0.1 µM (Staphylococcus aureus [21]): 1.84; Activity (Escherichia coli [22]): 5 µM; survival at 0.1 µM (Staphylococcus aureus [23]): 1.69%; survival at 10 µM (Staphylococcus aureus [24]): -4.36%; survival at 2.5 µM (Staphylococcus aureus [25]): -2.13; survival at 1 µM (Escherichia coli [26]): 0.68; survival at 0.1 µM (Staphylococcus aureus [27]): 0.49; survival at 0.1 µM (Staphylococcus aureus [28]): 1.95; survival at 0.25 µM (Staphylococcus aureus [29]): 1.56; Drug uptake (Staphylococcus aureus [30]): 7.77 nmol/mg; Drug uptake (Escherichia coli [31]): 6.88 nmol/mg
O=C(O)c1ccc(-c2c3nc(c(-c4ccncc4)c4ccc([nH]4)c(-c4ccncc4)c4nc(c(-c5ccncc5)c5ccc2[nH]5)C=C4)C=C3)cc1 [PORPHIRIN]	-2.27	96	0.25	-2.7	1	-2.39	81.4	1.83	-2.07	85.6	3.15	99	-4.06	1.49	94	1.7	-1.7	-3.73	2	-3.35	survival at 0.1 µM (Staphylococcus aureus [21]): 1.8; Activity (Escherichia coli [22]): 10 µM; survival at 0.1 µM (Staphylococcus aureus [23]): 0.46%; survival at 10 µM (Staphylococcus aureus [24]): -4.06%; survival at 2.5 µM (Staphylococcus aureus [25]): -3.11; survival at 1 µM (Escherichia coli [26]): 1.72; survival at 0.1 µM (Staphylococcus aureus [27]): 0.22; survival at 0.1 µM (Staphylococcus aureus [28]): 1.89; survival at 0.25 µM (Staphylococcus aureus [29]): -1.9; Drug uptake (Staphylococcus aureus [30]): 32.1 nmol/mg; Drug uptake (Escherichia coli [31]): 163 nmol/mg
